Reference: ChEMBL document CHEMBL5653631, “A Potent and Selective ULK1 Inhibitor Suppresses Autophagy and Sensitizes Cancer Cells to Nutrient Stress” (iScience, 2018)
One block for each compound: values may come before it.

Tests used:
[1] = biological target: [Pyruvate dehydrogenase (acetyl-transferring)] kinase isozyme 4, mitochondrial (Homo sapiens) (UniProt Q16654); experiment: Inhibition of human recombinant PDHK4 at 500 nM in presence of ATP by radiometric assay relative to control
[2] = biological target: Serine/threonine-protein kinase SIK1 (Homo sapiens) (UniProt P57059); experiment: Inhibition of human recombinant SIK at 500 nM in presence of ATP by radiometric assay relative to control
Serine/threonine-protein kinase SIK1 (Homo sapiens), sequence (P57059 whole entry): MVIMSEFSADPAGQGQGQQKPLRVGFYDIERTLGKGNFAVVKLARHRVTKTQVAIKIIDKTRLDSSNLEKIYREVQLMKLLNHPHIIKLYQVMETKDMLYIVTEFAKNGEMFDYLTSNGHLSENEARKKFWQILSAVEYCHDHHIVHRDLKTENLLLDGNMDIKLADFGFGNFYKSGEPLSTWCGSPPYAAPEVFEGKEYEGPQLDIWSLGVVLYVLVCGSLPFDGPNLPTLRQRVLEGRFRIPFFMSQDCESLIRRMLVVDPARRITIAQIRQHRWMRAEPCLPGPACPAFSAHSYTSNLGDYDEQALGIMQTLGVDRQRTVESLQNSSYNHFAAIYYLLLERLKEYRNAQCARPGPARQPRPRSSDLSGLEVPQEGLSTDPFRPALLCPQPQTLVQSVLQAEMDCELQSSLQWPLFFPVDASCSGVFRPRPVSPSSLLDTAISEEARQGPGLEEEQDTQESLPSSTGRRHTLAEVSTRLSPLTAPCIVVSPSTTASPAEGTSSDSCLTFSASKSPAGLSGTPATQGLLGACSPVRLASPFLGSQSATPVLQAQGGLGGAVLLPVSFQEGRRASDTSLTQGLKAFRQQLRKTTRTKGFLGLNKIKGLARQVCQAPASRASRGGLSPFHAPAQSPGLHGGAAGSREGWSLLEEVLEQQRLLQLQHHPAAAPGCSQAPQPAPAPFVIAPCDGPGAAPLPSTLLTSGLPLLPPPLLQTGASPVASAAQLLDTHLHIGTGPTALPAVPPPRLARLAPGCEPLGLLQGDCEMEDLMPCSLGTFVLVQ

[3] = biological target: Ephrin type-A receptor 5 (Homo sapiens) (UniProt P54756); experiment: Inhibition of human recombinant EphA5 at 500 nM in presence of ATP by radiometric assay relative to control
Ephrin type-A receptor 5 (Homo sapiens), sequence (P54756 whole entry): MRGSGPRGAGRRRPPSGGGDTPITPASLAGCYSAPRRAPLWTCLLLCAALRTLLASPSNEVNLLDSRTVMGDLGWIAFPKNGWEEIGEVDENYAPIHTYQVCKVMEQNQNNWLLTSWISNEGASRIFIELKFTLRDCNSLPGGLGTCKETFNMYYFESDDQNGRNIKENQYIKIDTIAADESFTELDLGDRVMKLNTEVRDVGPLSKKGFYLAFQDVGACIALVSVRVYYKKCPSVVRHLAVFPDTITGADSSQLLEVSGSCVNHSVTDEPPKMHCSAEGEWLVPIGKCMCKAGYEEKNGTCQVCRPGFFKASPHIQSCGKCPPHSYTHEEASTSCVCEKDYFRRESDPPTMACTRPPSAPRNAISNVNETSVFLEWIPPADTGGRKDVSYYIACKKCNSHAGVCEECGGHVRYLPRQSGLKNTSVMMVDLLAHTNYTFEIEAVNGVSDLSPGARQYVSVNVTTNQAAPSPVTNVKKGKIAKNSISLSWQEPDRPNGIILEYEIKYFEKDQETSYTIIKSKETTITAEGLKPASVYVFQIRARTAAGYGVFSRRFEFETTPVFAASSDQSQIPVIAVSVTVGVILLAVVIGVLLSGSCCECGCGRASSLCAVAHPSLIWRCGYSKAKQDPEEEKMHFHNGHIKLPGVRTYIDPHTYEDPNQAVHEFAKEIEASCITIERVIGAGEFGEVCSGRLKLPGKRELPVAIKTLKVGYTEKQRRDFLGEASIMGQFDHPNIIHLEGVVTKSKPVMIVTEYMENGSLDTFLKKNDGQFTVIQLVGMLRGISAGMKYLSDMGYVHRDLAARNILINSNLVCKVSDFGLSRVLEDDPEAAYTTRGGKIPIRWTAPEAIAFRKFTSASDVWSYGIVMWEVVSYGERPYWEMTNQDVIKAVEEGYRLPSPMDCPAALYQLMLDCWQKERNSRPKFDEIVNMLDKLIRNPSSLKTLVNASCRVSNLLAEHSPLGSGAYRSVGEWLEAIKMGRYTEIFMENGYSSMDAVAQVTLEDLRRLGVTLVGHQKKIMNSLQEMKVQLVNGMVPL

[4] = biological target: MAP/microtubule affinity-regulating kinase 3 (Homo sapiens) (UniProt P27448); experiment: Inhibition of human recombinant MARK3 at 500 nM in presence of ATP by radiometric assay relative to control
MAP/microtubule affinity-regulating kinase 3 (Homo sapiens), sequence (P27448 whole entry, looked up): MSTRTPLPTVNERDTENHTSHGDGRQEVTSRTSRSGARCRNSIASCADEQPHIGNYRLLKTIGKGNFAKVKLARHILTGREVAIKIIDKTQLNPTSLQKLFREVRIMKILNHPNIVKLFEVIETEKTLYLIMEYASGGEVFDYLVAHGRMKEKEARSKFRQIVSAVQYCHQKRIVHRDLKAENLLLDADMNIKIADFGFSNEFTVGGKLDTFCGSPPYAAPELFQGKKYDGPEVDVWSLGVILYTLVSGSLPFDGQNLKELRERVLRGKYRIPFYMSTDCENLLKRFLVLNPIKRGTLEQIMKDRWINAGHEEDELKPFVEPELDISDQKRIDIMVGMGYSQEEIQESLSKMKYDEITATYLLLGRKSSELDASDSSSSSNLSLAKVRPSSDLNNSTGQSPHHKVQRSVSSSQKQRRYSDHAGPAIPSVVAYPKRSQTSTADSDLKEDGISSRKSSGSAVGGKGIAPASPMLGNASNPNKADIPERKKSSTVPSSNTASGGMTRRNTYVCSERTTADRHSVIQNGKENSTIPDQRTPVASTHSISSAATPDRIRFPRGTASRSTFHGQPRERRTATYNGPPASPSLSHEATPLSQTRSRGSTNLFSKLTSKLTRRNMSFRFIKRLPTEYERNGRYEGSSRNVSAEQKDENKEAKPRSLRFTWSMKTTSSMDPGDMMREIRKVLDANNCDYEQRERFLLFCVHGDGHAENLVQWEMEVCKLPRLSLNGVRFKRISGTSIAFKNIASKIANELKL

[5] = biological target: Macrophage-stimulating protein receptor (Homo sapiens) (UniProt Q04912); experiment: Inhibition of human recombinant RON at 500 nM related to control ULK1
[6] = biological target: Serine/threonine-protein kinase 33 (Homo sapiens) (UniProt Q9BYT3); experiment: Inhibition of human recombinant STK33 at 500 nM related to control ULK1
Serine/threonine-protein kinase 33 (Homo sapiens), sequence (Q9BYT3 whole entry, looked up): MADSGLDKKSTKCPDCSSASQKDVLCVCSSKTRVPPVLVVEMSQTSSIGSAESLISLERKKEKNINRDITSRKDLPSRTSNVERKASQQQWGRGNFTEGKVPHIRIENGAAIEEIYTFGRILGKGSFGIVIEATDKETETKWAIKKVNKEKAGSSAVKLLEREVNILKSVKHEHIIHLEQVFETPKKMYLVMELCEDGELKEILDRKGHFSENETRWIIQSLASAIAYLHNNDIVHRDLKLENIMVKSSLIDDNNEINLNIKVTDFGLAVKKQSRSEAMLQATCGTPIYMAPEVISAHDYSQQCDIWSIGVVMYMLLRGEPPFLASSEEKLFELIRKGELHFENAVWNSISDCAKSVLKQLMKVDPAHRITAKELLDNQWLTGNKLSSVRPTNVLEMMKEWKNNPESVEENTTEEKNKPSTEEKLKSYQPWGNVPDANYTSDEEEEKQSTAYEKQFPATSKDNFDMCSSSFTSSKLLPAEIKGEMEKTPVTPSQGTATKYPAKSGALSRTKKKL

[7] = biological target: Rho-associated protein kinase 1 (Homo sapiens) (UniProt Q13464); experiment: Inhibition of human recombinant ROCK1 at 500 nM related to control ULK1
Rho-associated protein kinase 1 (Homo sapiens), sequence (Q13464 2-1354 limits assumed): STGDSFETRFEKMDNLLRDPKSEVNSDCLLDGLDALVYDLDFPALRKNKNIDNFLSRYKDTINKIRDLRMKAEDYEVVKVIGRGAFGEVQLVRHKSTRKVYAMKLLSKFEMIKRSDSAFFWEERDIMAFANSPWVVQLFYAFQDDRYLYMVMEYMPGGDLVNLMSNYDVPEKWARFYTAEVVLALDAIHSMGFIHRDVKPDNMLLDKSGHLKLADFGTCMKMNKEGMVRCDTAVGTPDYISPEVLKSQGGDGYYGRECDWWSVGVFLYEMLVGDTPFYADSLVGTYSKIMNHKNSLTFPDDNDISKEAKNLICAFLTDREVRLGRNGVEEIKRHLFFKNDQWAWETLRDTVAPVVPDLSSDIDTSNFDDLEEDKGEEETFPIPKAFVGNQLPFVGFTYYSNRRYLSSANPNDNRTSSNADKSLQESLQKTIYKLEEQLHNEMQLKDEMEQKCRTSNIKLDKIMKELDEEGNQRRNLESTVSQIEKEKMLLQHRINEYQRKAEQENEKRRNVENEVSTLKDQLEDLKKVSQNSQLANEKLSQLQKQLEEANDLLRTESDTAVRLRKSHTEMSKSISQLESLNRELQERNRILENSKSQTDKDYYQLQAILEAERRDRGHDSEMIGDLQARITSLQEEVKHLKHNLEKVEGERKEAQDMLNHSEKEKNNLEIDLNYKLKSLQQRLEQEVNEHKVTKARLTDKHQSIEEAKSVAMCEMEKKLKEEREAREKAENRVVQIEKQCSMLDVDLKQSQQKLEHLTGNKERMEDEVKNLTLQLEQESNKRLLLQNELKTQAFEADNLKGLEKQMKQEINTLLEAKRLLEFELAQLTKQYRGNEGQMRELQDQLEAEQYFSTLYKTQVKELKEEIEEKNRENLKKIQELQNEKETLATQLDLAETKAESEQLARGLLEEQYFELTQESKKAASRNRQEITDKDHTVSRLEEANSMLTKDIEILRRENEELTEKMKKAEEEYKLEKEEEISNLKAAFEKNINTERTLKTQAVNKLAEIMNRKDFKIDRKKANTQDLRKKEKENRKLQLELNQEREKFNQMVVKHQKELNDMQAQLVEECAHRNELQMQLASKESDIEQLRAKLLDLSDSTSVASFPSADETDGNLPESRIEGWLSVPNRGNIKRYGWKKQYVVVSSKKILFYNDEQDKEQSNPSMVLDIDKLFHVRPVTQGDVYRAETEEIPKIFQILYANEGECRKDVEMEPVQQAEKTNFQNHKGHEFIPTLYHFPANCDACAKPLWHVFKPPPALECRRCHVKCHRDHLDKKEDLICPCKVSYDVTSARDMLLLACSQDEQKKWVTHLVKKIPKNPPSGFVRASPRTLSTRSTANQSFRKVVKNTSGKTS

[8] = biological target: T1, Activin receptor type-1B (Homo sapiens) (UniProt P36896); experiment: Inhibition of human recombinant ALK4 at 500 nM in presence of ATP by radiometric assay relative to control
T1 sequence (whole entry): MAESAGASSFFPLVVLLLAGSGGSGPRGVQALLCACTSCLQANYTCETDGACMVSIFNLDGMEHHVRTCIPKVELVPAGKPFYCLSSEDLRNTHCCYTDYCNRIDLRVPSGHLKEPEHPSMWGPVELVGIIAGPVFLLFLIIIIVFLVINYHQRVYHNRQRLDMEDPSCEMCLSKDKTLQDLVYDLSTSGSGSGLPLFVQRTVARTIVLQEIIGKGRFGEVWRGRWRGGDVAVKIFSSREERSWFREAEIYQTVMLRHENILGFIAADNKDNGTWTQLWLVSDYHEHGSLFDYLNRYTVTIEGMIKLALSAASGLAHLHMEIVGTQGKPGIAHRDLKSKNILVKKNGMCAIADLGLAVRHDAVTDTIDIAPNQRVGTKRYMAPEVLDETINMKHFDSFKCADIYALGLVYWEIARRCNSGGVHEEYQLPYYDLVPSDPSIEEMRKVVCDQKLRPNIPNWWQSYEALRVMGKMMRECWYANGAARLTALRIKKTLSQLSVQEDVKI
Summary of the method: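 Panel of 327 recombinant human kinases, each assayed in vitro by radiometric activity assay in duplicate at a single inhibitor concentration per compound, chosen with reference to its ULK1 inhibition. Activity remaining was expressed as percent of vehicle control, and percent inhibition was calculated as 100 minus percent activity remaining.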

Homo sapiens = species: Homo sapiens; experiment: Inhibition of human recombinant ABL at 40 nM related to control ULK1
Summary of the method: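 Radiometric activity assays in a panel of 327 human recombinant kinases, each run in duplicate at one inhibitor concentration. Activity remaining is expressed as percent of vehicle control, and percent inhibition is calculated as 100% minus percent activity remaining.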

[9] = biological target: Serine/threonine-protein kinase MRCK alpha (Homo sapiens) (UniProt Q5VT25); experiment: Inhibition of human recombinant MRCKa at 40 nM related to control ULK1
[10] = biological target: Misshapen-like kinase 1 (Homo sapiens) (UniProt Q8N4C8); experiment: Inhibition of human recombinant MINK at 15 nM in presence of ATP by radiometric assay relative to control
[11] = biological target: T2, Mitogen-activated protein kinase kinase kinase kinase 2 (Homo sapiens) (UniProt Q12851); experiment: Inhibition of human recombinant GCK at 15 nM related to control ULK1
T2 sequence (whole entry): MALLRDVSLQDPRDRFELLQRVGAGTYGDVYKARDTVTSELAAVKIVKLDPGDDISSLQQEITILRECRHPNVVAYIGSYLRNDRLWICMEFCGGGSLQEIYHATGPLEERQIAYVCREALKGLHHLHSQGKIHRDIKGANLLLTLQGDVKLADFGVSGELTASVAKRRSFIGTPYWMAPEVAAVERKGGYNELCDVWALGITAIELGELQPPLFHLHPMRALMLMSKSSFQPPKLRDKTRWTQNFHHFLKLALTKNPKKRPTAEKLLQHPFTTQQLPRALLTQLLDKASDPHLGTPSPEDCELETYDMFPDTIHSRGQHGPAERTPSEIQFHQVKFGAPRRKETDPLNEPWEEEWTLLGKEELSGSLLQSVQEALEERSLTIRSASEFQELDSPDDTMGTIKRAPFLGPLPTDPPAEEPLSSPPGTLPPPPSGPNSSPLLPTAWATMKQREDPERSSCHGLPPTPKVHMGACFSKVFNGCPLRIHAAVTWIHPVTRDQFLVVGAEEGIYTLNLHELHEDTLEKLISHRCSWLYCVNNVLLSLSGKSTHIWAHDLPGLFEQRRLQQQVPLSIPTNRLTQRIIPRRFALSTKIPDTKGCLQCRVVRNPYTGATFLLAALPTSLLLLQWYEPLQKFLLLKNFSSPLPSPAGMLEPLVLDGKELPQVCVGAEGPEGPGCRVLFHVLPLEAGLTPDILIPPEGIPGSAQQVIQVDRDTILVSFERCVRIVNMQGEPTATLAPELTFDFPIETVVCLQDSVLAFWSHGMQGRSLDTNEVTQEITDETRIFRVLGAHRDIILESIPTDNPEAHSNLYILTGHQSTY

[Pyruvate dehydrogenase (acetyl-transferring)] kinase isozyme 4, mitochondrial (Homo sapiens), sequence (Q16654 whole entry, looked up): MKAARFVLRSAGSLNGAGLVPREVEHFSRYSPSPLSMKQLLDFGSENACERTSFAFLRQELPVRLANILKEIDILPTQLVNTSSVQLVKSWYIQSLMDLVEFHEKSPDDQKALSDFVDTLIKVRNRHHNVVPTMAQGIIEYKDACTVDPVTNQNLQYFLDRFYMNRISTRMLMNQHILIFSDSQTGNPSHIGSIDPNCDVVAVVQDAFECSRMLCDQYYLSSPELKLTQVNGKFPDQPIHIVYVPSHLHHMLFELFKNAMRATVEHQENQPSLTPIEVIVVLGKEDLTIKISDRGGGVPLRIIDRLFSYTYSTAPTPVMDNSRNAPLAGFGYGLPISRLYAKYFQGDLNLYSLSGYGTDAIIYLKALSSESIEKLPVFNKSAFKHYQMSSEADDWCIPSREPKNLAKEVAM

inhibition [1]: 5% | inhibition [2]: 20% | inhibition [3]: 19% | inhibition [4]: 45% | fold change (FC) [5]: 0.01 | fold change (FC) [6]: 0.05 | fold change (FC) [7]: 0 | inhibition [8]: 15%
SMILES: CNC(=O)c1ccccc1Oc1nc(Nc2cc(OC)c(OC)c(OC)c2)ncc1Br

fold change (FC) (Homo sapiens): 0.16 | fold change (FC) [9]: 0.03
SMILES: O=C(N[C@@H](C1CC1)C(F)(F)F)c1cc(-c2cnn3cc(-c4ccc(F)cc4)cnc23)cs1

inhibition [10]: 4% | fold change (FC) [11]: 0.39
SMILES: CC(C)[C@H](NC(=O)c1cc(-c2cnn3cc(-c4ccc(OCCN5CCCCC5)cc4)cnc23)cs1)C(F)(F)F
